What all share (conditions): read-out: pA2 (converted)
One assay has as its target T1, Substance-K receptor (Rattus norvegicus, UniProt P16610).
T1 sequence (P16610 whole entry): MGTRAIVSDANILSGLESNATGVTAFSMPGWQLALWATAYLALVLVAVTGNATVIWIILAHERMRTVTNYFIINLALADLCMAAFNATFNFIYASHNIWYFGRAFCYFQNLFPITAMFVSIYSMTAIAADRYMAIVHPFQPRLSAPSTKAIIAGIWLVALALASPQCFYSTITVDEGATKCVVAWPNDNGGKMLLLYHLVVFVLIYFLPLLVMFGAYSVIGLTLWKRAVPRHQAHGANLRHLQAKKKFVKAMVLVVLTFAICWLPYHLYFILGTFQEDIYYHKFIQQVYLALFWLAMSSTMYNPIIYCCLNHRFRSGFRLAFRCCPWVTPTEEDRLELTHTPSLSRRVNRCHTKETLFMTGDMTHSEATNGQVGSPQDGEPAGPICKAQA
The experiment in a line: Inhibition of eledoisin binding to NK-2 receptor in rat vas deferens. The method, boiled down:
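Vas deferens from Sprague-Dawley rats (200–300 g), electrically stimulated contractions with supramaximal rectangular bipolar pulses. Eledoisin log dose-response curves; antagonism taken from rightward shift. pA2 by Schild regression over three or more antagonist concentrations, or apparent pA2 from one antagonist concentration via the standard Schild equation assuming unit slope.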

The target in a further assay is Substance-P receptor (Cavia porcellus, UniProt P30547). As to the kind of experiment: Tested for antagonist activity toward NK-1 receptor in guinea pig ileum against the agonist eledoisin (mean +/-, n=4). In kind it is functional, tissue-based. The method, boiled down: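 Guinea pig (male Dunkin-Hartley, 300–400 g) small-intestine longitudinal muscle, isometric contraction in Krebs-Henseleit at 37 °C with atropine, mepyramine, methysergide (each 5 μM) and indomethacin (1 μM). Antagonism measured as rightward shift of log dose-response curves to eledoisin. pA2 from Schild regression (least squares, three or more antagonist concentrations, three or more observations each), or apparent pA2 at a single concentration assuming unit slope (mean of 3–4 observations).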
Substance-P receptor, sequence (P30547 whole entry): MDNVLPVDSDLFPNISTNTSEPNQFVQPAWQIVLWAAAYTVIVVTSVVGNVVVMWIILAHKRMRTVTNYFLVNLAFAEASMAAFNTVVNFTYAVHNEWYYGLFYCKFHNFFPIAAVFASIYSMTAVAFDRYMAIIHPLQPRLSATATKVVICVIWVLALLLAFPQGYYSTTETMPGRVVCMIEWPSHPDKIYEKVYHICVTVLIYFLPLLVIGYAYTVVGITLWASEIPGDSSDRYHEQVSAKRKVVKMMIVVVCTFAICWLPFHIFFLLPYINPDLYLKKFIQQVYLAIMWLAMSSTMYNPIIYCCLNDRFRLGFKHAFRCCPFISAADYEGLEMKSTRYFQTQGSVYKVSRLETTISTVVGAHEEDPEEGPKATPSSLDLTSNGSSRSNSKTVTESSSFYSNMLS

Another assay addresses T2, Neuromedin-K receptor (Rattus norvegicus, UniProt P16177).
T2 sequence (P16177 whole entry): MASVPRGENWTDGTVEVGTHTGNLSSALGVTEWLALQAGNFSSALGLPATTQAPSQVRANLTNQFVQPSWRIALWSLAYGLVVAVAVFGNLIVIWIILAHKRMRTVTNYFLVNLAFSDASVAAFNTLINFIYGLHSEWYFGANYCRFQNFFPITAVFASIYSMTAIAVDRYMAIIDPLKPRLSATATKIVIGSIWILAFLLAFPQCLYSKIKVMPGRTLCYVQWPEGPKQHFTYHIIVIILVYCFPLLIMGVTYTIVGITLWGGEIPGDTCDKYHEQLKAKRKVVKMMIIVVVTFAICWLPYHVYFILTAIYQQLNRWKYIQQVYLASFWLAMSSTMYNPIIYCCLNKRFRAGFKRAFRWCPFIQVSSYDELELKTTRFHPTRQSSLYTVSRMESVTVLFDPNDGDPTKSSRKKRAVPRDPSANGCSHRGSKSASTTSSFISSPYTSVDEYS
As to the kind of experiment: Tested for antagonist activity toward NK-3 receptor in rat portal vein against the agonist eledoisin (mean +/-, n=4). The class given is functional. The procedure, abridged:
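Rat portal vein longitudinal strips; frequency and amplitude of myogenic contractions recorded. Antagonist activity derived from rightward shift of eledoisin log dose-response curves. pA2 by Schild regression, least squares, three or more antagonist concentrations, or apparent pA2 at a single antagonist concentration assuming unit slope (mean of three or four observations).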

This note sets out measurements from ChEMBL document CHEMBL1126670, “Cyclic peptides as selective tachykinin antagonists” (J Med Chem, 1993).

SMILES strings stand for the structures. Where a SMILES comes first, the peptide text is derived from it.

Regarding `CSCC[C@@H]1NC(=O)[C@H](CC(C)C)NC(=O)[C@@H]2CCCN2C(=O)[C@H](Cc2ccccc2)NC(=O)[C@H](Cc2c[nH]c3ccccc23)NC(=O)[C@H](CCC(N)=O)NC1=O`, the Kb on Substance-K receptor is 15.8 µM. On the same count and under the same terms, for `CSCC[C@@H]1NC(=O)[C@H](CC(C)C)NC(=O)[C@H]2CCCN2C(=O)[C@H](Cc2ccccc2)NC(=O)[C@H](Cc2c[nH]c3ccccc23)NC(=O)[C@H](CCC(N)=O)NC1=O` the value was 20 µM; for `CSCC[C@@H]1NC(=O)[C@H](CC(C)C)N2C=C[C@@H](NC(=O)[C@H](Cc3ccccc3)NC(=O)[C@](C)(c3cccc4ccccc34)NC(=O)[C@H](CCC(N)=O)NC1=O)C2=O`, 2.51 µM. `CSCC[C@@H]1NC(=O)[C@H](CC(C)C)NC(=O)CNC(=O)[C@H](Cc2ccccc2)NC(=O)[C@H](Cc2c[nH]c3ccccc23)NC(=O)[C@H](CCC(N)=O)NC1=O` (cyclo(FGLMQW)): the Kb is 2 µM at Substance-P receptor, 0.00794 µM on Substance-K receptor and 7.94 µM on Neuromedin-K receptor.

As to `CSCC[C@@H]1NC(=O)[C@H](CC(C)C)N2C=C[C@@H](NC(=O)[C@H](Cc3ccccc3)NC(=O)[C@H](Cc3ccccc3)NC(=O)[C@H](CCC(N)=O)NC1=O)C2=O`, the Kb at Substance-K receptor is 15.8 µM.

For `CSCC[C@@H]1NC(=O)[C@H](CC(C)C)NC(=O)[C@H](Cc2ccccc2)NC(=O)[C@H](Cc2c[nH]c3ccccc23)NC(=O)[C@H](CCC(N)=O)NC1=O` (cyclo(FLMQW)), the Kb on Substance-K receptor is 0.631 µM.
